Measured values as given in ChEMBL document CHEMBL3286193, “Discovery of a series of 2,5-diaminopyrimidine covalent irreversible inhibitors of Bruton's tyrosine kinase with in vivo antitumor activity” (J Med Chem, 2014).
Calls of active or inactive are those of the source. The calls are words filed in the database; no cut-off is given here.

Tests used:
[1] = target: T1, Tyrosine-protein kinase BTK (Homo sapiens, UniProt Q06187); assay: Inhibition of Btk (unknown origin) after 1 hr by HTRF assay
T1 sequence (Q06187 whole entry): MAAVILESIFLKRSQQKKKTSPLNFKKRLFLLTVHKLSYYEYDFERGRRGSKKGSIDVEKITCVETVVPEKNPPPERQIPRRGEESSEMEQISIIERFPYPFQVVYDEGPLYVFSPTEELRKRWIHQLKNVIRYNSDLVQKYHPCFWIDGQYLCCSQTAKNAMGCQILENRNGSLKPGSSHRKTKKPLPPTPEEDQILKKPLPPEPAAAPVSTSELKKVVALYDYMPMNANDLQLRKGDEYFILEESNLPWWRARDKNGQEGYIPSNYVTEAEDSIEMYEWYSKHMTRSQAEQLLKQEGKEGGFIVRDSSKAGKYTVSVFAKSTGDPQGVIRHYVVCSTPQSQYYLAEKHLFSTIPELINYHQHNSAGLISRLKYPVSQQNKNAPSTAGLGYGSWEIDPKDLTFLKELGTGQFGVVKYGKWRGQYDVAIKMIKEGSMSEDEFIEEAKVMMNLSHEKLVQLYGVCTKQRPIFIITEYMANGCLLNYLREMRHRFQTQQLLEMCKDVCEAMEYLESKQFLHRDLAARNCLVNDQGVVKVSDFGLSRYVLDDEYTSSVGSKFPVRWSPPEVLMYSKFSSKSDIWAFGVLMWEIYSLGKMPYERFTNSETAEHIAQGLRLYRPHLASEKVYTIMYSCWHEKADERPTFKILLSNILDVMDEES
In short: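 Recombinant kinases tested by HTRF KinEase protocol. Enzyme preincubated with inhibitor for a fixed 10 min. IC50 values are means of duplicates.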

[2] = target: T1, Tyrosine-protein kinase BTK; assay: Irreversible inhibition of Btk phosphorylation at Tyr551 in human Ramos cells at 1 uM incubated for 1 hr followed by compound washout with fresh media measured after 2 hrs by Western blot analysis; format: cell-based
In short: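 Ramos cells (5 × 10⁵) seeded overnight, treated with compound 1 h, then washed out with fresh media for 2 h. Cells stimulated with goat anti-human IgM for 3−5 min, lysed by boiling in SDS buffer, and Btk Tyr551 phosphorylation assessed by Western blot.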

[3] = Plasma concentration in CB17 SCID mouse xenografted with human DOHH2 cells at 10 mg/kg, iv qd administered for 14 days measured at 2 hrs post last dose; format: ADME, organism-based, DOHH-2; design: dose 10 mg/kg, route intravenous
In short: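 Female CB17/SCID mice were given 5 × 10⁶ DoHH2 cells subcutaneously. When tumours averaged ~167 mm³, mice were randomised into four groups (n = 6/group). Dosing was by tail-vein injection once daily for 14 consecutive days. Plasma compound levels were determined at 2 and 24 h after the final dose.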

[4] = Cytotoxicity against human Pfeiffer cells assessed as growth inhibition after 72 hrs by CellTiter-Glo luminescent cell viability assay; format: functional
In short: (§1)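 Lymphoma cells seeded at 5000 cells/well, incubated 24 h, then exposed to compounds for 72 h. Viability read by CellTiter-Glo luminescence. GI50 from dose−response curves, mean of two or three independent experiments in triplicate.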

[5] = Cytotoxicity against human DOHH2 cells assessed as growth inhibition after 72 hrs by CellTiter-Glo luminescent cell viability assay; format: functional, DOHH-2; in short: as §1
[6] = target: Epidermal growth factor receptor (Homo sapiens, UniProt P00533); conditions: 5 nM
Epidermal growth factor receptor, sequence (P00533 whole entry): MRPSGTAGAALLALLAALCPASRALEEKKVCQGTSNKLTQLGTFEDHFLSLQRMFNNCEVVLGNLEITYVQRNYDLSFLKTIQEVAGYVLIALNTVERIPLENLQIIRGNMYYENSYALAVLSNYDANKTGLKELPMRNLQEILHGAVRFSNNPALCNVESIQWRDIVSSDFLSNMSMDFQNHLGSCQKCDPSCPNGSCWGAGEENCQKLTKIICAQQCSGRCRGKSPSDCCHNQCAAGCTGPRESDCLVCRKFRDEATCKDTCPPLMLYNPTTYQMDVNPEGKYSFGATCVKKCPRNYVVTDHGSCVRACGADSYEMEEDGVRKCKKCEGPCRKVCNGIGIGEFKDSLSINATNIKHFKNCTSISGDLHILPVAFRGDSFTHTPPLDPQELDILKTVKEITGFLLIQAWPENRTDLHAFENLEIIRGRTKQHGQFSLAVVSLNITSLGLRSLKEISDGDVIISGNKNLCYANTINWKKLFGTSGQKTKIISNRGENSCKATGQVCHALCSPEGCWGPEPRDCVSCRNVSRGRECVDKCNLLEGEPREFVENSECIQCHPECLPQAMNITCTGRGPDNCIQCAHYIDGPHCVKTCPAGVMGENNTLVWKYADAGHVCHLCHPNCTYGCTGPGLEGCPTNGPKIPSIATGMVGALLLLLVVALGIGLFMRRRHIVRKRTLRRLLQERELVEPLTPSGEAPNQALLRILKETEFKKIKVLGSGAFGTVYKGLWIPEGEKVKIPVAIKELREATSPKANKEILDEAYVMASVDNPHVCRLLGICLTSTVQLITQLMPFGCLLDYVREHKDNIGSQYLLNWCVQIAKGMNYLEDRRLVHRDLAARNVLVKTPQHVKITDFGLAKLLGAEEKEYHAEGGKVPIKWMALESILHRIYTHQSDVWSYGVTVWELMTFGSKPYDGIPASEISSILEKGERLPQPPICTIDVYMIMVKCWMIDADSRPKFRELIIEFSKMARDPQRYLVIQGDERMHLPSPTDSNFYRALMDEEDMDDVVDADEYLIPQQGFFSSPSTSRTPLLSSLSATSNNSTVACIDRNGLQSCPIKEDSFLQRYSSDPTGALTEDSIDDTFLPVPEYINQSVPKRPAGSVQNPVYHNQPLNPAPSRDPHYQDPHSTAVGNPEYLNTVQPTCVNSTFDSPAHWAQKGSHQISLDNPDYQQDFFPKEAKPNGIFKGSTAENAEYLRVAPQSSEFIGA

Mus musculus = assay: Toxicity in CB17 SCID mouse xenografted with human DOHH2 cells assessed as body weight fluctuations at 10 mg/kg, iv qd administered for 14 days measured over 14 days of compound treatment; format: organism-based, DOHH-2; design: dose 10 mg/kg, route intravenous; conditions: in vivo, 336 h
In short: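 Female CB17/SCID mice carried subcutaneous DoHH2 xenografts (5 × 10⁶ cells injected), randomised at ~167 mm³ mean tumour volume into four groups (n = 6/group). Compound was given intravenously via the tail vein once daily for 14 consecutive days. Body weights were tracked over time throughout the study.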

[7] = Cytotoxicity against human SU-DHL6 cells assessed as growth inhibition after 72 hrs by CellTiter-Glo luminescent cell viability assay; format: functional, SU-DHL-6; in short: as §1

| SMILES | IC50 [1] [nM] | further results |
| --- | --- | --- |
| Cc1ccc(NC(=O)c2cccc(C(F)(F)F)c2)cc1C(=O)Nc1cnc(Nc2cccc(N)c2)nc1 | 14 | – |
| COc1cccc(Nc2ncc(NC(=O)c3cc(NC(=O)c4cccc(C(F)(F)F)c4)ccc3C)cn2)c1 | 53 | – |
| CCC(=O)Nc1cccc(Nc2ncc(NC(=O)c3cc(NC(=O)c4cccc(C(F)(F)F)c4)ccc3C)cn2)c1 | 15 | inhibition [2]: inactive |
| Cc1ccc(NC(=O)c2cccc(C(F)(F)F)c2)cc1C(=O)Nc1cnc(Nc2cccc(NC(=O)CCN(C)C)c2)nc1 | 14 | – |
| CCC(=O)Nc1ccc(C)c(C(=O)Nc2cnc(Nc3cccc(N)c3)nc2)c1 | 8560 | – |
| Cc1ccc(NC(=O)c2cccc(N(C)C)c2)cc1C(=O)Nc1cnc(Nc2cccc(N)c2)nc1 | 47 | – |
| Cc1ccc(NC(=O)c2cccc(C(F)(F)F)c2)cc1C(=O)Nc1cnc(Nc2ccc(N)cc2)nc1 | 8 | – |
| CCNc1ncc(NC(=O)c2cc(NC(=O)c3cccc(C(F)(F)F)c3)ccc2C)cn1 | 1110 | – |
| C=CC(=O)N1CCC[C@@H](n2nc(-c3ccc(Oc4ccccc4)cc3)c3c(N)ncnc32)C1 [IBRUTINIB] | – | concentration at 2 h [3]: 479 ng/mL; GI50 [4]: 2 nM; GI50 [5]: 410 nM; inhibition [6]: Active; Activity (Mus musculus): Non-toxic; GI50 [7]: 580 nM |
| Nc1cccc(Nc2ncc(NC(=O)c3cc(NC(=O)c4cccc(C(F)(F)F)c4)ccc3Cl)cn2)c1 | 11 | – |
| Cc1ccc(NC(=O)c2ccc3ccccc3c2)cc1C(=O)Nc1cnc(Nc2cccc(N)c2)nc1 | 39 | – |
| Cc1ccc(NC(=O)c2ccc(Cl)c(C(F)(F)F)c2)cc1C(=O)Nc1cnc(Nc2cccc(N)c2)nc1 | 9 | – |
| CCC(=O)N(C(=O)CC)c1cccc(Nc2ncc(NC(=O)c3cc(NC(=O)c4cccc(C(F)(F)F)c4)ccc3C)cn2)c1 | 1410 | – |
| Cc1ccc(NC(=O)c2ccc(C(F)(F)F)cc2)cc1C(=O)Nc1cnc(Nc2cccc(N)c2)nc1 | 25 | – |
| Cc1ccc(NC(=O)c2cccc(C(F)(F)F)c2)cc1C(=O)Nc1cnc(Nc2cccc(NC(=O)/C=C/CN(C)C)c2)nc1 | 15 | – |
| Cc1ccc(NC(=O)c2cccc(C(F)(F)F)c2)cc1C(=O)Nc1cnc(Nc2cccc(NC(=O)Cn3sc4ccccc4c3=O)c2)nc1 | 18 | – |
| C=CS(=O)(=O)Nc1cccc(Nc2ncc(NC(=O)c3cc(NC(=O)c4cccc(C(F)(F)F)c4)ccc3C)cn2)c1 | 16 | – |
| C=CC(=O)Nc1cccc(Nc2ncc(NC(=O)c3cc(NC(=O)c4cccc(F)c4)ccc3C)cn2)c1 | 48 | – |
| Nc1cccc(Nc2ncc(NC(=O)c3cccc(NC(=O)c4cccc(C(F)(F)F)c4)c3)cn2)c1 | 233 | – |
